High-throughput results as filed in PubChem.
Sampled rows, rich in hits. Any-hit rate of the full collection: about 5.7%.
Beta apoptosis = inhibitors of cytokine-induced beta cell apoptosis, primary screen, luminescence; INS-1E cytokine-induced death, ATP luminescence, 48 h; percent of positive-control rescue, neutral wells zero; protection from apoptosis, % (test concentration not listed); 300,000 compounds, 0.8% hits; AID 435005, 2010;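 active = Every replicate reaches about 75%, or at least half do and their mean reaches it too, limit read from the data; inconclusive = At least half of replicates reach the limit but their mean does not; inactive = Under half of replicates reach the limit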;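 note: higher means more ATP so stronger rescue from cytokine killing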
T cruzi inh = inhibitors of intracellular T. cruzi growth, primary screen, luminescence, NIH3T3 host cells; T. cruzi beta-gal in NIH3T3, 90 h; inhibition, % (no concentration beside the values); 300,000 compounds, 1.4% hits; AID 1885, 2009;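 active = mean inhibition across valid replicates above about 55%, limit read from the data; inconclusive = mean below that limit but half or more replicates reach it; inactive = mean below it, under half of replicates reach it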;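 note: signal also drops with host cell toxicity which is not excluded here; higher percent means less beta-gal luminescence so fewer parasites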
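System – NIH/3T3 host cells with β-galactosidase reporter T. cruzi · Doses – single 50 nL compound addition per well in DMSO · Reagent – 5000 T. cruzi trypomastigotes/well · Medium – Low-serum DMEM with 2% FBS · Timing – ≥90 h infection period, 3 h prior cell attachment · Evaluation – parasite load inhibition, % · Technique – GalScreen luminescence, 60 min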
SKKanGAS inh = S. pyogenes SKKanGAS growth inhibitors in kanamycin, primary screen, streptokinase expression inhibitor project, SKKanGAS strain, BacTiter-Glo luminescence; 300,000 compounds, 1.3% hits; AID 1662, 2009; 6 h; inhibition, % at 7.5 µM;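 active = mean replicate score, as percent of positive control median, at least 50; inconclusive = mean below 50 but one replicate at or above 50; inactive = mean and every replicate below 50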;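 note: strain carries kanamycin resistance gene driven by streptokinase promoter and grows in 40 µg/ml kanamycin; loss of luminescence reflects streptokinase promoter inhibition or plain growth inhibition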
Mdm2-MdmX inh = inhibitors of human Mdm2-MdmX association, primary screen, cell-based, luminescence, split luciferase, SaOS-2, uHTS; Protein Mdm4 (Homo sapiens) + E3 ubiquitin-protein ligase Mdm2 (Homo sapiens), …; 330,000 compounds, 3% hits; SaOS-2 split-luciferase Mdm2/MdmX complementation; inhibition, % at 8 µM;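 active = inhibition of at least 50% at 8 µM in the primary screen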
Target sequence (O15151 whole entry, looked up): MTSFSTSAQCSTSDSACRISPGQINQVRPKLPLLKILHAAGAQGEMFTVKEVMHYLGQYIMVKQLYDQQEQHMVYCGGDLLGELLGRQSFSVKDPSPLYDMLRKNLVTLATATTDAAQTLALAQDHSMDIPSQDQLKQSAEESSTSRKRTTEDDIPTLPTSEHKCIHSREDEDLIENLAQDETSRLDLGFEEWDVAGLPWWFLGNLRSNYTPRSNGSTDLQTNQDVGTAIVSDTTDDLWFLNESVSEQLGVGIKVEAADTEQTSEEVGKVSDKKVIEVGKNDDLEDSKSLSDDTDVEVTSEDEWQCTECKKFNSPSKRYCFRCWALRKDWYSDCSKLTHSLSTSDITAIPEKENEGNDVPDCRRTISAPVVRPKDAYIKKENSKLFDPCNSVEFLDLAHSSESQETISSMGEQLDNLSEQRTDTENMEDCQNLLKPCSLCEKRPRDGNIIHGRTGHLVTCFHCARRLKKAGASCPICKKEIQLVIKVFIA
Target sequence (Q00987 whole entry, looked up): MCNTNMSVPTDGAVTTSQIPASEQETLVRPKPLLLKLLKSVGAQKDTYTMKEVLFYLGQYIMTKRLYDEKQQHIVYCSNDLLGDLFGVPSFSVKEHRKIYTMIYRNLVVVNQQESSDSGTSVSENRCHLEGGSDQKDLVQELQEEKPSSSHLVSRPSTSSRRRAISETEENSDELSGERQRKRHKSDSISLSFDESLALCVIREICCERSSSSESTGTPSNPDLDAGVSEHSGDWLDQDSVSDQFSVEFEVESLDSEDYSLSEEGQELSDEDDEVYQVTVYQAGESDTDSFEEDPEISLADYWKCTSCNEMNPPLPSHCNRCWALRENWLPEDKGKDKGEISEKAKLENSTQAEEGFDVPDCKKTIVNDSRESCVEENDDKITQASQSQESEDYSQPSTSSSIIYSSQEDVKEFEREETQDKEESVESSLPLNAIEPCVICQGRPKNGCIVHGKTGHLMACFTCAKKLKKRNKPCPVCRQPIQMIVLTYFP
CSC inhib = cancer stem cell viability inhibitors, primary screen, luminescence. cancer stem cell-like cells viability. inhibition, % at 7.5 µM. 300,000 compounds, 1.1% hits. AID 2717, 2010; in the data active = inhibition above about 75%; inconclusive = no clear call, values can overlap the other calls; tested in HMLE shEcad cells
Calb FLC = C. albicans growth inhibition with fluconazole, primary screen, CaCi-2 strain, Alamar Blue fluorescence. C. albicans CaCi-2 (fluconazole-resistant clinical isolate) + fluconazole, 48 h. growth inhibition, % (no concentration beside the values). 300,000 compounds, 0.57% hits. AID 1979, 2009;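 active = growth inhibition above about 58% in most replicates, limit read from the data, passing the limit was not always enough; inconclusive = exactly half the replicates above a set limit; inactive = most replicates below a set limit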;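 note: all wells also contain fluconazole at 8 µg/ml as a sub-toxic cotreatment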
Mdm2 MdmX conf = Mdm2-MdmX complex disruptors, retested hits, confirmation, luminescence, single concentration; 10,000 compounds, 55% hits; inhibition, % at 8 µM; Mdm2-MdmX binding, luminescent assay; shares compounds with Mdm2-MdmX inh; in the data active = inhibition above about 40%
FLuc counter = full-length luciferase signal inhibition, confirmation, counter-screen for Mdm2/MdmX interaction inhibitor project, cell-based, single concentration, SaOS-2. shares compounds with Mdm2-MdmX inh. SaOS-2 full-length luciferase counterscreen, luminescence. inhibition, % at 8 µM. 6,200 compounds, 77% hits. AID 504607, 2011;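 active = mean inhibition at 8 µM reaching about 37%, which flags the compound as non-specific, limit read from the data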;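 note: p53-null SaOS-2 cells with luciferase driven by a doxycycline-inducible promoter; compound on cells about two nights before reading with doxycycline added after day one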
Each line names hits and unclear results; the compound was inactive in the other large screens (follow-up assays come after a bar, where shown).

Clc1ccc(C(c2ccccc2)N2CCNCC2)cc1 (configuration not stated)	Mdm2-MdmX inh 61.8 | Mdm2 MdmX conf 47.5 | FLuc counter 75.8
CCS(=O)(=O)CCSc1nc2ccccc2o1	none
CCn1nc(NC(=O)Cc2ccc(OC)cc2)c2cc3cc(C)ccc3nc21	Mdm2-MdmX inh 61.7 | Mdm2 MdmX conf inactive
CCCn1c(NC(=O)c2cccc(S(=O)(=O)N3CCCC3)c2)nc2ccccc21	SKKanGAS inh 64, Mdm2-MdmX inh 93 (no result: CSC inhib) | Mdm2 MdmX conf 76 | FLuc counter 57
O=C(c1cccc(N2CCCC2=O)c1)N1CCN(c2ccc(F)cc2)CC1	none
COc1ccccc1CNCC(O)Cn1c2ccccc2c2ccccc21 (configuration not stated)	Beta apoptosis 103, Mdm2-MdmX inh 90, Calb FLC inconclusive | Mdm2 MdmX conf 67 | FLuc counter 50
Cc1cc(NCCCN2CCOCC2)n2ncc(-c3ccccc3)c2n1	none
CCN1CCN(C(=O)/C(=C/c2ccco2)NC(=O)c2ccccc2)CC1	none
CC(C)(C)c1cc(NCCCn2ccnc2)n2ncc(-c3ccc(Cl)cc3)c2n1	T cruzi inh 57.6, SKKanGAS inh 105.8, Mdm2-MdmX inh 73.9, CSC inhib 112.2 | Mdm2 MdmX conf 42.5 | FLuc counter inactive
CCOC(=O)c1ccc(NC(=O)Nc2cc(C)cc(C)n2)cc1	Mdm2-MdmX inh 50 | Mdm2 MdmX conf inactive
O=C(c1cc(F)c(F)cc1Cl)N1CCN(CCc2ccccc2)CC1	none
COC(=O)c1ccccc1S(=O)(=O)N1CCC(C(=O)NCCC2=CCCCC2)CC1	none (no result: T cruzi inh, SKKanGAS inh, Calb FLC)
Cc1cc(NCc2ccccn2)n2nc(C)c(-c3ccc(Cl)cc3)c2n1	SKKanGAS inh 81.1, Mdm2-MdmX inh 61.2, CSC inhib 76.7 (no result: T cruzi inh) | Mdm2 MdmX conf inactive
O=C(Nc1ccc2c(c1)OCCO2)c1cc(-c2ccccn2)nc2ccc(Br)cc12	Mdm2-MdmX inh 74 | Mdm2 MdmX conf 41 | FLuc counter 72
CCc1ccc(OCc2cccc(C(=O)N/N=C\c3cnn(C)c3C)c2)cc1	none (no result: Beta apoptosis, CSC inhib)
CN(C)c1ccc(C(=O)c2ccc(N(C)C)c3ccccc23)cc1	Mdm2-MdmX inh 56.4 | Mdm2 MdmX conf 49.7 | FLuc counter 181.2
COc1ccc(NC(=O)c2cccc(OS(=O)(=O)N(C)C)c2)cc1	none (no result: CSC inhib)
CCCCCCCN1C(Nc2ccccc2)=NC[C@@H]1CC(C)C	none
O=C(Nc1cccnc1)c1ccc([N+](=O)[O-])o1	none
CC(=O)NC(c1cc(F)c2cccnc2c1O)C1CC1 (configuration not stated)	none (no result: T cruzi inh, SKKanGAS inh, Calb FLC)
CN(C)S(=O)(=O)c1cccc(NC(=S)N/N=C/c2cccc(O)c2)c1	none
Cc1nc2nc(C)c(NS(=O)(=O)c3ccc(Cl)s3)c(=O)n2[nH]1	none
O=C(CNc1ccccc1)N/N=C/c1c(O)ccc2ccccc12	Beta apoptosis 83.5, SKKanGAS inh 101.4, Mdm2-MdmX inh 83.6 | Mdm2 MdmX conf 79.2 | FLuc counter inactive
COc1ccc(S(=O)(=O)Nc2ccccc2C(=O)Nc2nc(-c3ccc(F)cc3)cs2)cc1OC	Mdm2-MdmX inh 74 | Mdm2 MdmX conf 66 | FLuc counter 63
CN1C(=O)/C(=C/c2cccc(Cl)c2)Sc2ccc(C(=O)N3CCCC3)cc21	Mdm2-MdmX inh 73.2 | Mdm2 MdmX conf inactive
Cc1ccc(-c2nnc(-c3ccc(NC(=O)Cc4cccs4)cc3)o2)cc1	Mdm2-MdmX inh 78 | Mdm2 MdmX conf inactive
CC(NC(=O)c1ccccc1Br)c1nnc(SCC(=O)NC2=NCCS2)n1C (configuration not stated)	none
O=C(C[C@H]1C/C=C\CC[C@H](Cc2ccc(F)cc2)C(=O)OC[C@H]2CCCN2C1=O)NCCO	none (no result: T cruzi inh, SKKanGAS inh, Calb FLC)
Cc1cccc2cc(C(c3nnnn3C(C)(C)C)N(Cc3ccco3)CC3CCCO3)c(=O)[nH]c12 (configuration not stated)	none
c1ccc2c(NCCCN3CCOCC3)c3ccccc3nc2c1	Beta apoptosis 103.8, Mdm2-MdmX inh 84.5 (no result: T cruzi inh, SKKanGAS inh, Calb FLC) | Mdm2 MdmX conf 79.4 | FLuc counter inactive
Cc1cc(C)cc(NC(=O)CSc2ccc(-c3ccccn3)nn2)c1	Mdm2-MdmX inh 68, CSC inhib 96 | Mdm2 MdmX conf 68 | FLuc counter inactive
NCCN1CCN(CC(=O)N2c3ccccc3C(=O)Nc3cccnc32)CC1	none
O=C(NC1CCCC1)c1cccc2c1C(=O)c1ccc(/C=C/c3ccccc3)cc1S2(=O)=O	none (no result: T cruzi inh, SKKanGAS inh, Calb FLC)
Cc1cc(N/N=C/c2ccccc2O)nc(-c2ccccc2O)n1	SKKanGAS inh 60, Mdm2-MdmX inh 72 | Mdm2 MdmX conf 72 | FLuc counter 46
O=C(COC(=O)c1cc(Br)ccc1O)Nc1ccc2c(c1)OCO2	none (no result: T cruzi inh, SKKanGAS inh, Calb FLC)
Cc1cc(C)c2oc(-c3ccc(Cl)c(NC(=O)c4ccc(C#N)cc4F)c3)nc2c1	Mdm2-MdmX inh 69 | Mdm2 MdmX conf inactive
Cc1cc(=O)oc2cc(OCc3cc4c(cc3Cl)OCO4)ccc12	Mdm2-MdmX inh 89 | Mdm2 MdmX conf inactive
O=C(CSc1nnc(-c2cccs2)n1-c1ccccc1)Nc1ccccc1	Mdm2-MdmX inh 69 | Mdm2 MdmX conf inactive
CC(CCc1ccccc1)NC(=O)COC(=O)c1ccc(NC(N)=O)cc1 (configuration not stated)	none
O=C1c2ccccc2C(=O)c2[nH]c(=O)[nH]c21	SKKanGAS inh 62, Mdm2-MdmX inh 69 (no result: Beta apoptosis, CSC inhib) | Mdm2 MdmX conf 44 | FLuc counter 48
